Screening results from PubChem.
FXIa inh 1536: human FXIa protease inhibitors, primary screen, biochemical, 1536-well; Coagulation factor XI (Homo sapiens), P03951; purified FXIa, Boc-Glu-Ala-Arg-AMC fluorogenic substrate; inhibition, % at 5 µM; actives 0.14% (n = 220,000); AID 798, 2007;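 active = inhibition of at least 40%; inactive = inhibition below 40%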;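 note: fluorescence of freed AMC excited at 355 nm; 0% = enzyme without compound and 100% = no enzyme blank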
FXIIa inh 1536: human FXIIa protease inhibitors, primary screen, biochemical, 1536-well. Coagulation factor XII (Homo sapiens), P00748. purified FXIIa, Boc-QGR-AMC fluorogenic substrate, 2 h. inhibition, % at 5 µM. actives 0.3% (n = 220,000). AID 800, 2007; in the data active = inhibition above about 40%;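 note: 0% = enzyme with no compound and 100% = blank without enzyme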
thrombin 1536: human alpha-thrombin inhibitors, primary screen, counter-screen for coagulation protease inhibitor project, biochemical, 1536-well, fluorogenic AMC substrate | Boc-VPR-AMC fluorogenic substrate cleavage | inhibition, % at 5 µM | actives 0.26% (n = 220,000) | Prothrombin (Homo sapiens), P00734;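 active = inhibition at or above 40%; inactive = inhibition below 40%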;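 note: 0% = enzyme with no compound and 100% = wells without enzyme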
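Material: human alpha-thrombin protein; Also added: Boc-VPR-AMC substrate, 15 µM final; Timing: enzyme reaction carried out at room temperature; Signal: fluorescence, ex 355 nm, em 460 nm; Measure: % inhibition of thrombin; Controls: enzyme without compound as high, wells lacking enzyme as low.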
hK5 inh: human KLK5 protease inhibitors, primary screen, biochemical, 1536-well; actives 0.59% (n = 210,000); Kallikrein-5 (Homo sapiens), Q9Y337; inhibition, % at 5 µM; recombinant hK5, fluorogenic AMC substrate cleavage;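 active = inhibition of 40% or more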;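 note: 0% = enzyme controls without compound and 100% = no-enzyme blanks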
Target sequence (Q9Y337 67-293 limits assumed): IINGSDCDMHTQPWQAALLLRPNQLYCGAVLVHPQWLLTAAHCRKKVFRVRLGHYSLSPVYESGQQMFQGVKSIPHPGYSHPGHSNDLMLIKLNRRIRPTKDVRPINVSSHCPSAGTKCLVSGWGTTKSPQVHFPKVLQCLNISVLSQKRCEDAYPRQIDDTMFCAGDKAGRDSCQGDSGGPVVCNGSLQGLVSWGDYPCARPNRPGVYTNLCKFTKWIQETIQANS
Furin inh: human furin inhibitors, primary screen, biochemical, fluorescence intensity; P09958; purified furin, fluorogenic substrate cleavage; inhibition, % at 20 µM or 30 µM; actives 0.061% (n = 220,000); in the data active = inhibition above about 25%
The depositor's hits bear a star; nt = no result given. Rows were chosen to be rich in hits. Some 1.1% of all compounds tested hit in one or more screens of this group.

SMILES	FXIa inh 1536	FXIIa inh 1536	thrombin 1536	hK5 inh	Furin inh
COc1cc(/C=N/NC(=O)c2ccccc2Cl)ccc1Oc1ccc([N+](=O)[O-])cn1	-4	1	-1	-11	-4
O=C(CN(Cc1cccs1)C(=O)CNS(=O)(=O)c1ccccc1)NCc1ccco1	-12	-2	5	89*	-22
CSc1ccc(N=Nc2c(C)[nH]n(C)c2=O)cc1	4	13	4	3	26*
O=C(O)CCC(=O)CCC(=O)c1ccc(Cl)cc1	9	33	14	44*	-19
NS(=O)(=O)c1ccc(CCNC(=O)Cc2ccccc2[N+](=O)[O-])cc1	59*	59*	52*	21	-4
Cc1c(C)n(C)c2ccc(C(=O)Nc3cccc4ccccc34)cc12	-5	4	-1	-2	-9
Cc1cc(C)c2[nH]c(=O)c(CN(Cc3nnnn3C3CCCC3)C3CCCCC3)cc2c1	-2	-5	3	42*	-30
CC1(C)CC(=O)c2c(Cc3ccccc3)n[nH]c2C1	-1	19	14	50*	-6
COc1cc(/C=C/C(=O)O)ccc1OCc1ccccc1C#N	1	2	-9	-12	-15
CC1(C)CN(c2ccccc2)N(C(=O)c2ccc(F)cc2)C1=O	15	25	74*	64*	-15
COC(=O)c1[nH]c2ccc(Cl)cc2c1NC(=O)CN1CCc2cc(OC)c(OC)cc2C1	0	9	-6	-13	-23
CCOC(=O)Cc1csc(NC(=O)CC(C)(C)CC(=O)O)n1	59*	25	10	50*	-2
CC(=O)c1cn(S(=O)(=O)c2ccccc2)c2ccccc12	-6	-5	-9	-21	-25
Cc1ccccc1NC(=S)NCc1ccco1	10	15	-5	-13	-22
CN(C)S(=O)(=O)Oc1ccsc1C(=O)Nc1ccc(C(F)(F)F)cc1	-4	3	-2	-7	-13
O=C(Cn1ncc2c1-c1ccccc1OC2)Nc1ccc(Cl)cn1	4	27	-2	52*	-19
CCCC(=O)n1nc(-c2cccnc2)nc1NCc1ccccc1	-2	10	100*	2	-20
CN(C)CCNC(=O)c1cccc(S(=O)(=O)Nc2ccc(F)cc2)c1	-4	3	-12	-9	-11
Cc1ccc(CN(C)CC(=O)Nc2ccc3c(c2)CCC3)cc1	30	31	2	47*	-8
CCOC(=O)c1cn(CC(=O)Nc2ccccc2C(=O)OCC)nn1	-15	12	3	10	-9
CC1Cn2c(nnc2-c2cc3ccccc3cc2O)S1 (stereo not given)	1	21	3	44*	-23
CN(C)S(=O)(=O)c1ccc(C(=O)Oc2cc(=O)[nH]c3ccccc23)cc1	10	27	40*	12	-19
Cc1cc(C)c(-n2nnnc2SCC(=O)c2cc3ccccc3o2)c(C)c1	-1	9	2	2	-5
O=C(NC(=S)NC1CCSC1=O)c1ccccc1Cl (stereo not given)	0	12	4	4	-24
COc1cccc(C2=NOC(C(=O)Nc3c(C)n(C)n(-c4ccccc4)c3=O)C2)c1 (stereo not given)	-1	-1	-11	-1	-14
SMILES	FXIa inh 1536	FXIIa inh 1536	thrombin 1536	hK5 inh	Furin inh
O=C(Nc1c(C(=O)N2CCOCC2)cnn1-c1ccccc1)c1ccco1	0	2	-5	0	-13
NC(=O)C1CCN(CC(=O)Nc2ccccc2N2CCOCC2)CC1	0	5	1	1	-15
Cc1cc(C)nc(Sc2nc(Cl)nc(N(c3ccccc3)c3ccccc3)n2)n1	12	21	12	14	-3
Nc1nnc(CCOc2ccc(Cl)cc2)s1	16	21	24	44*	-14
CCn1c(=O)cc(SCC(=O)N2CCCCC2)c2ccccc21	5	19	13	121*	-8
COC(=O)c1ccccc1NC(=O)CC(NCc1ccccc1)C(=O)O (stereo not given)	nt	nt	nt	nt	-2
Cc1cc(Cl)c(S(=O)(=O)NCc2ccncc2)cc1OCC(N)=O	0	3	9	54*	-12
CC1CCCCN1S(=O)(=O)c1coc(C(N)=O)c1 (stereo not given)	3	33	18	42*	-9
C=CCOc1ccc(/C(O)=C2\C(=O)C(=O)N(CCCOC)C2c2ccncc2)cc1 (stereo not given)	13	22	41*	31	0
